Many of the other results were omitted from the sample, so hits are more common in it than they were.
CDK5 inh – inhibitors of human CDK5/p35 kinase. Q00535+Q15078. Recombinant CDK5/p35, ADP-Glo luminescence, 60 min. inhibition, % at 10 µM. 330,000 tested, 0.01% active. AID 488839;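 active = highest replicate inhibition of at least 50% and at least 75% of replicates reaching 50%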;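 note: plate controls were DMSO neutral control for no effect and GW8510 at 10 µM for full effect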
STK33 inh – human STK33 kinase inhibition. Q9BYT3. purified STK33, MBP phosphorylation, ADP-Glo luminescence. inhibition, % at 10 µM. 320,000 tested, 0.073% active. AID 2661;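 active = inhibition at or above 25%, using the most active replicate where run in duplicate; inactive = inhibition below 25%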
Target sequence (Q9BYT3 whole entry, looked up): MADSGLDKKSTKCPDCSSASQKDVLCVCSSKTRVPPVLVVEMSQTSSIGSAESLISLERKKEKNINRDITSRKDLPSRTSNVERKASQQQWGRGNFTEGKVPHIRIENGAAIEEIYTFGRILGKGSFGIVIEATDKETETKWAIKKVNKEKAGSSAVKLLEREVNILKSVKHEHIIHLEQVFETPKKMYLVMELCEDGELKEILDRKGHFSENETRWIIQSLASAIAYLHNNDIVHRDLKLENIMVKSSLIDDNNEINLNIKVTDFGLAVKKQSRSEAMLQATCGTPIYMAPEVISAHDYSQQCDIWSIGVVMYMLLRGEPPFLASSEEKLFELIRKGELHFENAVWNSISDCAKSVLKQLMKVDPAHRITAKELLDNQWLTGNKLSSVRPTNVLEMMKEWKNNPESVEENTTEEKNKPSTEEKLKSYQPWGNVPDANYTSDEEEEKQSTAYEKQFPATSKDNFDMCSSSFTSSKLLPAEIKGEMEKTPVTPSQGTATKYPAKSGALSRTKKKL
GSK3B inh – human GSK3beta kinase inhibition. P49841. AID 2097. activity score (negative = inhibition), % at 10 µM. 300,000 tested, 0.038% active. GST-GSK3beta kinase, ADP-Glo luminescence, 60 min; active compounds read low;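 active = more than half of replicate wells score below -50%, meaning over 50% inhibition versus plate controls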;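 note: 0% = median DMSO wells and -100% = median GW8510 positive control wells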
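test system = GST-tagged human GSK3beta kinase, cell-free | reagent = 25 µM ATP with peptide substrate | dosing = one dose of 10 µM per compound | schedule = 60 min reaction, RT | detection = luminescent ADP-Glo measurement of ADP formed | control set = DMSO neutral wells and GW8510 at 20 µM as positive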
DYRK1A inh – blocks rat Dyrk1A kinase activity. inhibition, % at 12.5 µM. 310,000 tested, 0.43% active. ADP-Glo luminescence, NFATc1 peptide. AID 504441; in the data active = inhibition above about 50%;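 note: plate controls were vehicle with enzyme for no effect and no enzyme for full effect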
GSK3A inh – inhibitors of human GSK-3 alpha kinase | P49840 | ADP-Glo luminescence, 60 min | inhibition, % at 10 µM | 320,000 tested, 0.1% active | AID 2650;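 active = more than half of replicates show inhibition above 20%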;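 note: GST-tagged GSK-3 alpha with peptide substrate and 25 µM ATP; 0% = DMSO neutral wells and 100% = GW8510 positive control wells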
Dyrk1A artifact – ADP-Glo luciferase interference, Dyrk1A counter-screen. shares compounds with DYRK1A inh. ADP-Glo luciferase artifact assay, no Dyrk1A, luminescence. AC50, µM (doses to about 12 µM), inactives show at the highest dose activity change, negative = inhibition. 1,300 tested, under 10 active. AID 588348;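 active = fitted half-maximal dose AC50 no more than ten times the top valid tested dose, with luminescence dropping as dose rises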
An asterisk follows results filed as active; . = no result shown; ! = not confirmed by another sample.

SMILES | CDK5 inh | STK33 inh | GSK3B inh | DYRK1A inh | GSK3A inh | Dyrk1A artifact
N#Cc1cn(C2OC(CO)C(O)C2O)c2ncnc(N)c12 (centres undefined) | 1.4 | . | . | 2.2 | . | .
NC(=O)c1cn(C2OC(CO)C(O)C2O)c2ncnc(N)c12 (centres undefined) | 41.8 | 13.2 | -0.4 | 87.9*! | 72.1* | 6.7%
N#Cc1c(Br)n(C2OC(CO)C(O)C2O)c2ncnc(N)c12 (centres undefined) | 13.6 | . | . | 74.8* | . | 6.8%
CC(=NCCCn1ccnc1)c1c(O)n(C2CCCCC2)c(=O)[nH]c1=O | 0.0 | -1.0 | 0.9 | 0.5 | 66.6* | .
O=C(O)CC1OCC=C2CN3CCC45c6ccccc6NC4C1C2CC35 (centres undefined) | -1.4 | 0.0 | -1.3 | 2.6 | 4.8 | .
O=c1[nH]c(=O)n(C2CCCCC2)c(O)c1C=NCCCn1ccnc1 | 2.7 | -1.3 | 1.8 | 7.4 | 66.9* | .
COc1cc2c(cc1O)CC1c3c(cc(O)c(OC)c3-2)CCN1C (centres undefined) | 2.2 | 6.8 | -1.3 | 70.0* | 13.8 | 11.0%
CCN(CC)CCN=Cc1c(O)n(C2CCCCCC2)c(=O)[nH]c1=O | 1.7 | 0.9 | -3.9 | 0.1 | 12.9 | .
NC(=O)c1c(Br)n(C2OC(CO)C(O)C2O)c2ncnc(N)c12 (centres undefined) | 7.2 | . | . | 64.7* | . | 6.5%
COc1cc2cc(C(=O)N3CC(COS(C)(=O)=O)c4ccc(O)cc43)[nH]c2c(OC)c1OC (centres undefined) | 2.6 | . | . | 9.5 | . | .
CN1CC=C(/C=C/c2ccc(-c3ccccc3)cc2)CC1 | . | 0.9 | -1.7 | . | -1.7 | .
N=Cc1c(O)n(-c2ccccc2)c(=O)n(-c2ccccc2)c1=O | 1.3 | -0.7 | -0.1 | -1.2 | 1.0 | .
N#Cc1ccc(NC(=O)CN2CCCCCC2)cc1Cl | -1.0 | -1.2 | -0.2 | 6.9 | -1.6 | .
C1=CC(Cc2cncs2)c2ccccc21 (centres undefined) | 0.1 | -1.0 | . | -7.4 | -0.1 | .
CCn1nc(-c2ccccc2)nc2c(=O)n(C)c(=O)nc1-2 | 1.4 | 2.7 | -32.5 | 67.9* | 19.7 | .
CN1/C(=C\C=C\C2=[N+](C)c3ccc4ccccc4c3C2(C)C)C(C)(C)c2ccccc21 | . | 26.2* | . | . | 71.3* | .
O=C(C1CC(c2ccc(Cl)c(Cl)c2)=NO1)N1CCC2(CC1)OCCO2 (centres undefined) | 0.1 | -1.5 | 2.1 | -10.8 | -3.5 | .
O=C(O)CC1OCC=C2CN3CCC45C6=CC(=O)C(=O)C([N+](=O)[O-])=C6NC4C1C2CC35 (centres undefined) | 1.3 | 3.9 | -0.9 | 55.7* | 6.9 | 9.6%
Cc1nc2c(=O)n(C)c(=O)nc-2n(C)n1 | 2.6 | -1.5 | -23.0 | 75.8* | 6.7 | 9.4%
CC(=NCCCn1ccnc1)c1c(O)n(-c2ccccc2)c(=O)[nH]c1=O | 0.6 | 0.3 | -11.1 | . | 22.9 | .

Screening results deposited in PubChem BioAssay by Broad Institute.
